Experimental data as given in ChEMBL document CHEMBL4715736, “Identification of anticancer agents based on the thieno[2,3-b]pyridine and 1H-pyrazole molecular scaffolds” (2016).

Legend:
Format in all cases: functional
[1] = system: SR; experiment: Growth inhibition of human SR cells assessed as cell growth at 0.01 uM incubated for 48 hrs by sulforhodamine B assay relative to control; conditions: read-out: Activity
[2] = system: UACC-257; experiment: Growth inhibition of human UACC-257 cells incubated for 48 hrs by sulforhodamine B assay
Outline: (§1)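 NCI DTP 60-line human tumour panel. Dose-response curves were run only for ligands active in the initial 10 µM screen. GI50 (concentration giving 50% of maximal inhibition of proliferation) and TGI (concentration giving total growth inhibition) were derived from these curves.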

[3] = system: SK-MEL-2; experiment: Growth inhibition of human SK-MEL-2 cells assessed as cell growth at 0.01 uM incubated for 48 hrs by sulforhodamine B assay relative to control; conditions: read-out: Activity
[4] = system: MOLT-4; experiment: Growth inhibition of human MOLT-4 cells assessed as cell growth at 100 uM incubated for 48 hrs by sulforhodamine B assay relative to control; conditions: read-out: Activity
[5] = system: RXF 393; experiment: Growth inhibition of human RXF 393 cells assessed as cell growth at 1 uM incubated for 48 hrs by sulforhodamine B assay relative to control; conditions: read-out: Activity
[6] = system: OVCAR-4; experiment: Growth inhibition of human OVCAR-4 cells assessed as cell growth at 100 uM incubated for 48 hrs by sulforhodamine B assay relative to control; conditions: read-out: Activity
[7] = system: SN12C; experiment: Growth inhibition of human SN12C cells incubated for 48 hrs by sulforhodamine B assay; outline: as §1
[8] = system: MDA-MB-435; experiment: Growth inhibition of human MDA-MB-435 cells assessed as cell growth at 0.1 uM incubated for 48 hrs by sulforhodamine B assay relative to control; conditions: read-out: Activity
[9] = system: TK-10; experiment: Growth inhibition of human TK-10 cells assessed as cell growth at 100 uM incubated for 48 hrs by sulforhodamine B assay relative to control; conditions: read-out: Activity
[10] = system: IGROV-1; experiment: Growth inhibition of human IGROV-1 cells incubated for 48 hrs by sulforhodamine B assay
Outline: (§2)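 NCI60 panel at the NCI Developmental Therapeutics Program. Only compounds active in the 10 µM screen went to dose-response testing. GI50, the concentration giving 50% of maximal inhibition of proliferation, and TGI, the concentration giving total growth inhibition, were derived from the dose-response curves.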

[11] = system: Malme-3M; experiment: Growth inhibition of human Malme-3M cells incubated for 48 hrs by sulforhodamine B assay; outline: as §2
[12] = system: NCI-H460; experiment: Growth inhibition of human NCI-H460 cells assessed as cell growth at 0.1 uM incubated for 48 hrs by sulforhodamine B assay relative to control; conditions: read-out: Activity
[13] = system: T47D; experiment: Growth inhibition of human T47D cells incubated for 48 hrs by sulforhodamine B assay; outline: as §1
[14] = system: HCT-15; experiment: Growth inhibition of human HCT-15 cells assessed as cell growth at 0.01 uM incubated for 48 hrs by sulforhodamine B assay relative to control; conditions: read-out: Activity
[15] = system: Hs-578T; experiment: Growth inhibition of human Hs-578T cells assessed as cell growth at 0.1 uM incubated for 48 hrs by sulforhodamine B assay relative to control; conditions: read-out: Activity
[16] = system: HCT-15; experiment: Growth inhibition of human HCT-15 cells assessed as cell growth at 1 uM incubated for 48 hrs by sulforhodamine B assay relative to control; conditions: read-out: Activity
[17] = system: DU-145; experiment: Growth inhibition of human DU-145 cells assessed as cell growth at 0.1 uM incubated for 48 hrs by sulforhodamine B assay relative to control; conditions: read-out: Activity
Outline: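 NCI Developmental Therapeutics Program NCI60 panel. Compounds that were active in the 10 µM one-dose screen went on to dose–response testing. Growth at each concentration is expressed relative to untreated control (100%). GI50 (concentration giving 50% of maximal inhibition of proliferation) and TGI (concentration giving total growth inhibition) were derived from the curves.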

[18] = system: NCI-H460; experiment: Growth inhibition of human NCI-H460 cells assessed as cell growth at 0.01 uM incubated for 48 hrs by sulforhodamine B assay relative to control; conditions: read-out: Activity
[19] = system: K562; experiment: Growth inhibition of human K562 cells assessed as cell growth at 100 uM incubated for 48 hrs by sulforhodamine B assay relative to control; conditions: read-out: Activity
[20] = system: NCI-H522; experiment: Growth inhibition of human NCI-H522 cells assessed as cell growth at 100 uM incubated for 48 hrs by sulforhodamine B assay relative to control; conditions: read-out: Activity
[21] = system: SR; experiment: Growth inhibition of human SR cells assessed as cell growth at 1 uM incubated for 48 hrs by sulforhodamine B assay relative to control; conditions: read-out: Activity
[22] = system: SF-295; experiment: Growth inhibition of human SF-295 cells assessed as cell growth at 1 uM incubated for 48 hrs by sulforhodamine B assay relative to control; conditions: read-out: Activity
[23] = system: MDA-MB-231; experiment: Growth inhibition of human MDA-MB-231 cells assessed as cell growth at 100 uM incubated for 48 hrs by sulforhodamine B assay relative to control; conditions: read-out: Activity
[24] = system: MOLT-4; experiment: Growth inhibition of human MOLT-4 cells assessed as cell growth at 0.1 uM incubated for 48 hrs by sulforhodamine B assay relative to control; conditions: read-out: Activity
[25] = system: SN12C; experiment: Growth inhibition of human SN12C cells assessed as cell growth at 1 uM incubated for 48 hrs by sulforhodamine B assay relative to control; conditions: read-out: Activity
[26] = system: HT-29; experiment: Growth inhibition of human HT-29 cells incubated for 48 hrs by sulforhodamine B assay; outline: as §2
[27] = system: KM12; experiment: Growth inhibition of human KM12 cells assessed as cell growth at 100 uM incubated for 48 hrs by sulforhodamine B assay relative to control; conditions: read-out: Activity
[28] = system: HOP-62; experiment: Growth inhibition of human HOP-62 cells assessed as cell growth at 0.1 uM incubated for 48 hrs by sulforhodamine B assay relative to control; conditions: read-out: Activity
[29] = system: SK-MEL-5; experiment: Growth inhibition of human SK-MEL-5 cells assessed as cell growth at 0.01 uM incubated for 48 hrs by sulforhodamine B assay relative to control; conditions: read-out: Activity
[30] = system: UACC-257; experiment: Growth inhibition of human UACC-257 cells assessed as cell growth at 0.1 uM incubated for 48 hrs by sulforhodamine B assay relative to control; conditions: read-out: Activity
[31] = system: OVCAR-3; experiment: Growth inhibition of human OVCAR-3 cells assessed as cell growth at 100 uM incubated for 48 hrs by sulforhodamine B assay relative to control; conditions: read-out: Activity
[32] = system: OVCAR-4; experiment: Growth inhibition of human OVCAR-4 cells assessed as cell growth at 0.01 uM incubated for 48 hrs by sulforhodamine B assay relative to control; conditions: read-out: Activity
[33] = system: OVCAR-8; experiment: Growth inhibition of human OVCAR-8 cells assessed as cell growth at 0.01 uM incubated for 48 hrs by sulforhodamine B assay relative to control; conditions: read-out: Activity
[34] = read-out: LC50 (the source's name)

CN1CCc2nc3sc(C(N)=O)c(N)c3c(-c3cccs3)c2C1
growth at 0.01 µM [1]: 97% | GI50 [2]: 4 µM | LC50 (concentration killing 50% of cells) [2]: > 100 µM | TGI [2]: > 100 µM | growth at 0.01 µM [3]: 107% | growth at 100 µM [4]: -4% | growth at 1 µM [5]: 55% | growth at 100 µM [6]: 6% | GI50 [7]: 2.69 µM | TGI [7]: > 100 µM | CC50 [7, 34]: > 100 µM | growth at 0.1 µM [8]: 95% | growth at 100 µM [9]: -6% | GI50 [10]: 5.16 µM | LC50 [10]: > 100 µM | TGI [10]: > 100 µM | GI50 [11]: 5.06 µM | LC50 [11]: > 100 µM | TGI [11]: 38.4 µM | growth at 0.1 µM [12]: 114% | GI50 [13]: 2.81 µM | TGI [13]: > 100 µM | CC50 [13, 34]: > 100 µM | growth at 0.01 µM [14]: 103% | growth at 0.1 µM [15]: 92% | growth at 1 µM [16]: 93% | growth at 0.1 µM [17]: 115% | growth at 0.01 µM [18]: 109% | growth at 100 µM [19]: 2% | growth at 100 µM [20]: -26% | growth at 1 µM [21]: 71% | growth at 1 µM [22]: 100% | growth at 100 µM [23]: 26% | growth at 0.1 µM [24]: 91% | growth at 1 µM [25]: 80% | GI50 [26]: 3.11 µM | LC50 [26]: > 100 µM | TGI [26]: 70.9 µM | growth at 100 µM [27]: 2% | growth at 0.1 µM [28]: 104% | growth at 0.01 µM [29]: 96% | growth at 0.1 µM [30]: 105% | growth at 100 µM [31]: -8% | growth at 0.01 µM [32]: 110% | growth at 0.01 µM [33]: 106%
